How the values were obtained:
HeLa cells = assay: MTT cell viability assay, HeLa cells; type: cell-based
In short: (§1)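 HeLa or Saos-2 cells seeded at 1 × 10^4 cells/well and incubated 48 h with test compound in culture medium (200, 300, 400 μM) before MTT read-out; IC50 after 48 h. Inhibitor experiments used test compound at 500 μM for 48 h with or without l-Phe (3 mM) or levamisole (1 mM). Separately, exogenous ALP (5 U/mL) was added together with test compound.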

Saos-2 cells = assay: MTT cell viability assay, Saos-2 cells; type: cell-based; conditions: Saos-2, six precursors 500 μM, 48 h
In short: as §1

| Compound | cell compatibility (HeLa cells; 3 mM, cell culture) | rescue of precursor-treated cells by PLAP inhibitor (Saos-2 cells; L-Phe 3 mM) | rescue of precursor-treated cells by TNAP inhibitor (HeLa cells; HeLa, six precursors 500 μM, inhibitor 1 mM, 48 h) | rescue of precursor-treated cells by TNAP inhibitor (Saos-2 cells; inhibitor 1 mM) |
| --- | --- | --- | --- | --- |
| N[C@@H](Cc1ccccc1)C(=O)O [L-Phe, L-phenylalanine] | cell compatible | hardly rescue the Saos-2 cells at all | – | – |
| c1ccc(C2CN3CCSC3=N2)cc1 (single isomer, unassigned; (-)) [(−)-tetramisole] | – | – | hardly rescues HeLa cells | significantly increases the cell viability |

— publication PMC4830347 (Journal of the American Chemical Society, 2016)
